Results pooled from the literature.
Protocols differ between the studies behind these lines.
Target: RAC-gamma serine/threonine-protein kinase (AKT3, Homo sapiens, UniProt Q9Y243)

CC(C)(C)c1cc(C=C(C#N)C#N)cc(Br)c1O
remaining activity (enzyme activity; inhibitor; 0.5 µM): 111%

N#CC1(c2ccccn2)CCN(Cc2cc(C(=O)O)c(=O)n3ccccc23)CC1
remaining binding (cell-free assay; competition with immobilised ligand; 1 µM): 100%

Cn1cc(-c2cc(F)cc(N3CCn4c(cc5c4CCCC5)C3=O)c2CO)cc(Nc2ccc(N3CCN(C4COC4)CC3)cn2)c1=O
inhibition (enzyme activity; inhibitor; 0.1 µM): 5%

COc1cc(Nc2ncc(F)c(Nc3ccc4c(n3)NC(=O)C(C)(C)O4)n2)cc(OC)c1OC
inhibition (binding; competition with immobilised ligand; 10 µM): 0%

O=c1[nH]c2ccccc2n1C1CCN(Cc2ccc(-c3[nH]c4cc5ncnc5cc4nc3-c3ccccc3)cc2)CC1
remaining signal (cell-free assay; 0.5 µM): 103%

Cc1nn(C)cc1-c1nc2c(N3CCN(Cc4ccc(Cl)cc4)CC3)c(Cl)cnc2[nH]1
remaining binding (binding; competition with immobilised ligand; 1 µM): 100%

Cn1cncc1[C@](O)(COc1ccc(C#N)cc1-c1ccc(OC(F)(F)F)cc1)c1ccc(C#N)cc1
remaining binding (cell-free assay; competition with immobilised ligand; 1 µM): 100%

COc1ncccc1-c1cnn2ccc(N3CCN(C(=O)OC(C)C)CC3)nc12
remaining binding (binding; competition with immobilised ligand; 1 µM): 100%

Nc1ncc(-c2nc(N3CCOCC3)nc(N3CCOCC3)n2)c(C(F)F)n1
remaining binding (binding; competition with immobilised ligand; 10 µM): 59%

Cn1cc(-c2cccc(N3CCc4c(sc5c4CC(C)(C)C5)C3=O)c2CO)cc(Nc2ccncn2)c1=O
inhibition (enzyme activity; inhibitor; 1 µM): 6%
